In ChEMBL document CHEMBL4619772 (J Med Chem, 2020):

Tests used:
[1] = test system: A549; test: Inhibition of pseudotyped HIV/EBOV GP infected in human A549 cells assessed as reduction in virus entry at 12.5 uM measured after 48 hrs by luciferase reporter gene assay relative to control; format: cell-based; details: Ebolavirus
How it was run: (§1)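 Low-passage A549 cells are infected with HIV-based pseudovirions carrying EBOV or MARV GP and a luciferase reporter, with or without compound at 12.5 μM. […] Toremifene is the positive control.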

[2] = Inhibition of pseudotyped HIV/MARV GP infected in human A549 cells assessed as reduction in virus entry measured after 48 hrs by luciferase reporter gene assay; format: cell-based, Marburgvirus; details: Orthomarburgvirus, A549, 48 h
[3] = Inhibition of pseudotyped HIV/EBOV GP infected in human A549 cells assessed as reduction in virus entry measured after 48 hrs by luciferase reporter gene assay; format: cell-based, Ebolavirus; details: Orthoebolavirus, A549, 48 h
[4] = test system: A549; test: Inhibition of pseudotyped HIV/MARV GP infected in human A549 cells assessed as reduction in virus entry at 12.5 uM measured after 48 hrs by luciferase reporter gene assay relative to control; format: cell-based; details: Marburgvirus; how it was run: as §1
[5] = Selectivity index, ratio of CC50 for human A549 cells to EC50 for HIV/EBOV-GP infected in human A549 cells; format: toxicity, cell-based; details: read-out: Ratio CC50/EC50
How it was run: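 Ratio CC50/EC50. CC50 is A549 cytotoxicity by CellTiter 96 aqueous nonradioactive cell proliferation assay.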

[6] = Metabolic stability in Fischer F344 rat liver microsomes assessed as parent compound remaining after 60 mins in presence of NADPH by HPLC analysis; format: ADME, Microsome; details: read-out: Stability
How it was run: (§2)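 Stability is reported as % of compound remaining after 60 min incubation in plasma or liver microsomes, relative to t0.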

[7] = test system: Zaire ebolavirus; test: Antiviral activity against Ebola virus 1976 Mayinga infected in human HeLa cells pretreated for 1 hr followed by virus infection measured after 24 hrs by Hoechst staining-based immunofluorescence assay; format: functional, organism-based
[8] = Metabolic stability in Sprague-Dawley rat pooled plasma assessed as parent compound remaining at 20 uM after 60 mins by HPLC analysis; format: ADME, cell-free; details: read-out: Stability; how it was run: as §2
[9] = Metabolic stability in human liver microsomes assessed as parent compound remaining after 60 mins in presence of NADPH by HPLC analysis; format: ADME, Microsome; details: read-out: Stability; how it was run: as §2
[10] = Metabolic stability in human pooled plasma assessed as parent compound remaining at 20 uM after 60 mins by HPLC analysis; format: ADME, cell-free; details: read-out: Stability; how it was run: as §2
[11] = Selectivity index, ratio of CC50 for human HeLa cells to EC50 for Ebola virus 1976 Mayinga in human HeLa cells; format: toxicity, cell-based; details: read-out: Ratio CC50/EC50
[12] = test system: Marburgvirus; test: Antiviral activity against Marburg virus Lake Victoria, 2005 Angola infected in human HeLa cells pretreated for 1 hr followed by virus infection measured after 24 hrs by Hoechst staining-based immunofluorescence assay; format: functional, organism-based, Lake Victoria marburgvirus; details: Orthomarburgvirus, Angola2005, HeLa
[13] = biological target: Cytochrome P450 3A4 (Homo sapiens, UniProt P08684); test: Inhibition of recombinant human CYP3A4 expressed in baculovirus infected insect cell microsomes using vivid DBOMF as substrate preincubated for 10 mins followed by substrate addition and measured after 25 mins in presence of […] by fluorescence assay; format: ADME
How it was run: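 CYP3A4 inhibition IC50 is determined with 10 μM quinidine as positive inhibitor control, from three replicates; errors are estimated <10%.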

[14] = biological target: Cytochrome P450 2C9 (Homo sapiens, UniProt P11712); test: Inhibition of recombinant human CYP2C9 expressed in baculovirus infected insect cell microsomes using vivid BOMF as substrate preincubated for 10 mins followed by substrate addition and measured after 25 mins in presence of […] by fluorescence assay; format: ADME
How it was run: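 CYP2C9 inhibition IC50 is determined with 30 μM sulfaphenazole as positive inhibitor control, from three replicates; errors are estimated <10%.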

Cytochrome P450 3A4, sequence (P08684 whole entry): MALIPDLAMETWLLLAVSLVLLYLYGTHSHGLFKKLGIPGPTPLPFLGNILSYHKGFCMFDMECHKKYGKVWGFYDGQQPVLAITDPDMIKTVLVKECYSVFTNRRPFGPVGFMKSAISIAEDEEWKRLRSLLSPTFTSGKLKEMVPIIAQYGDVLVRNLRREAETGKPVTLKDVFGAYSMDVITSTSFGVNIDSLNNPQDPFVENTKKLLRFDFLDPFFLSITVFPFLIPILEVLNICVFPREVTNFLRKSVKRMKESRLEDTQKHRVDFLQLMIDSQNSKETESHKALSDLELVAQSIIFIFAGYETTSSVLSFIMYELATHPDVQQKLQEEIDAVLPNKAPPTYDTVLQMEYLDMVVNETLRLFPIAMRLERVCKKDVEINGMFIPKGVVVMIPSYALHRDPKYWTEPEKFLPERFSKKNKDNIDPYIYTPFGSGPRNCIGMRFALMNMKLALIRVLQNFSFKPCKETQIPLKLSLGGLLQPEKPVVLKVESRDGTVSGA
Cytochrome P450 2C9, sequence (P11712 whole entry): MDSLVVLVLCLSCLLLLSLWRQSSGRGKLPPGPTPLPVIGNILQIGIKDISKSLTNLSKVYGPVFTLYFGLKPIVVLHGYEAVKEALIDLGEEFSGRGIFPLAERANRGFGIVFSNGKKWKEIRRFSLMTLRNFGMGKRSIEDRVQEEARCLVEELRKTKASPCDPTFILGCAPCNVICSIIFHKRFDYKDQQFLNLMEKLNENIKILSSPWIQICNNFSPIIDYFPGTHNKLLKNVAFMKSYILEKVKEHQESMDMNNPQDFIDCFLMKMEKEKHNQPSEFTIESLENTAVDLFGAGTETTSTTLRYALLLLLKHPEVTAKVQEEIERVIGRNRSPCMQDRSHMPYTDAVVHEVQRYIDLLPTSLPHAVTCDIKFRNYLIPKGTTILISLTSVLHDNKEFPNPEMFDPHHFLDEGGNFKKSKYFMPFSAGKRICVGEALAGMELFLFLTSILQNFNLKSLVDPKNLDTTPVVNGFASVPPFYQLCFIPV

SMILES | inhibition [1] [%] | EC50 [2] [nM] | EC50 [3] [nM] | inhibition [4] [%] | selectivity ratio [5] | also measured
O=C(Nc1cccc(C(F)(F)F)c1)c1ccc(CN2CCCCC2)cc1 | 82.2 | 1410 | 2970 | 57.5 | 15 | 
CC(c1ccc(C(=O)NCCOC2CCCCC2)cc1)N1CCCCC1 (configuration not stated) | 52.4 |  |  | 42.5 |  | 
COC(=O)c1ccc(NC(=O)c2ccc(CN3CCOCC3)cc2)cc1 | 57.2 |  |  | 68.8 |  | 
COC(=O)c1ccc2c(c1)CCN2C(=O)c1ccc(CN2CCCCC2)cc1 | 41.7 |  |  | 51.2 |  | 
CC1(C)CN(C(=O)c2ccc(CN3CCCCC3)cc2)c2ccccc21 | 87.3 | 2900 | 2220 | 21.4 | 33 | 
O=C(NCC1CCC(F)(F)CC1)c1ccc(CN2CCCCC2)cc1 | 42.9 |  |  | 23 |  | 
O=C(c1ccc(CN2CCCCC2)cc1)N1CC2(CC2)c2ccccc21 | 74.5 |  |  | 34.4 |  | 
CC(C)c1ccc(NC(=O)c2ccc(CN3CCCCC3)cc2)cc1 | 93.1 | 2100 | 2870 | 67.5 | 10 | 
COC(=O)c1ccc(NC(=O)c2cccc(CN3CCCCC3)c2)cc1 | 13 |  |  | 5.9 |  | 
O=C(c1ccc(CN2CCCCC2)cc1)N1CCc2ccc(C(F)(F)F)cc21 | 83.7 | 1460 | 1680 | 59.2 | 38 | remaining at 1 h [6]: 0%; EC50 [7]: 3220 nM; remaining at 1 h, 20 µM [8]: 0%; remaining at 1 h [9]: 31%; remaining at 1 h, 20 µM [10]: 85%; selectivity ratio [11]: 39; EC50 [12]: 8170 nM
O=C(Nc1ccc(C2CCCCC2)cc1)c1ccc(CN2CCCCC2)cc1 | 98.1 | 960 | 990 | 73.4 | 101 | 
O=C(Nc1ccc(C(F)(F)F)c(Cl)c1)c1ccc(CN2CCCCC2)cc1 | 99.7 | 2050 | 2340 | 98.5 | 9 | 
CC(c1ccc(C(=O)N2CC(C(C)(C)C)c3ccccc32)cc1)N1CCCCC1 (configuration not stated) | 99.9 | 3180 | 160 | 92.8 | 224 | remaining at 1 h [6]: 0%; EC50 [7]: 870 nM; remaining at 1 h, 20 µM [8]: 2%; remaining at 1 h [9]: 2%; remaining at 1 h, 20 µM [10]: 88%; selectivity ratio [11]: 137; EC50 [12]: 6320 nM
O=C(Nc1ccc(C(F)(F)F)nc1)c1ccc(CN2CCCCC2)cc1 | 5.4 |  |  | 9.4 |  | 
O=C(Nc1ccc(C2CC2)cc1)c1ccc(CN2CCCCC2)cc1 | 74.3 | 2650 | 4570 | 66.2 | 22 | 
CC(c1ccc(C(=O)NCC2COC3(CCCCC3)O2)cc1)N1CCCCC1 (configuration not stated) | 56 |  |  | 37.2 |  | 
CC(c1ccc(C(=O)Nc2ccc(C3CCCCC3)cc2)cc1)N1CCCCC1 (configuration not stated) | 99.3 | 850 | 330 | 88.9 | 390 | remaining at 1 h [6]: 24%; EC50 [7]: 1800 nM; remaining at 1 h, 20 µM [8]: 82%; remaining at 1 h [9]: 31%; remaining at 1 h, 20 µM [10]: 88%; selectivity ratio [11]: 54; EC50 [12]: 5560 nM
O=C(Nc1ccc(C(F)(F)F)cc1)c1ccc(CN2CCCCC2)cc1 | 89.9 | 5700 | 3870 | 79.3 | 9 | 
O=C(c1ccc(CN2CCCCC2)cc1)N1CCc2ccc(Cl)cc21 | 81.5 | 2310 | 2220 | 42.4 | 14 | 
O=C(Nc1ccc(C23CC4CC(CC(C4)C2)C3)cc1)c1ccc(CN2CCCCC2)cc1 | 99.4 | 380 | 35 | 99 | 231 | remaining at 1 h [6]: 71%; EC50 [7]: 110 nM; IC50 [13]: > 100000 nM; IC50 [14]: > 100000 nM; remaining at 1 h, 20 µM [8]: 96%; remaining at 1 h [9]: 75%; remaining at 1 h, 20 µM [10]: 100%; selectivity ratio [11]: 202; EC50 [12]: 1230 nM
O=C(Nc1ccc(C2CCCCC2)cc1)c1ccc(CN2CCCCC2)c(F)c1 | 96.1 | 1330 | 380 | 71 | 382 | remaining at 1 h [6]: 23%; EC50 [7]: 1040 nM; remaining at 1 h, 20 µM [8]: 86%; remaining at 1 h [9]: 28%; remaining at 1 h, 20 µM [10]: 87%; selectivity ratio [11]: 128; EC50 [12]: 16600 nM
COC(=O)c1ccc2c(c1)CCN2C(=O)c1ccc(CN2CCCCC2)s1 | 38.9 |  |  | 0 |  | 

SMILES | inhibition [1] [%] | EC50 [2] [nM] | EC50 [3] [nM] | inhibition [4] [%] | selectivity ratio [5] | also measured
CC(c1ccc(C(=O)N2CCc3cc(C(C)(C)C)ccc32)cc1)N1CCCCC1 (configuration not stated) | 99.8 | 3090 | 2050 | 98.1 | 9 | remaining at 1 h [6]: 27%; IC50 [13]: 24000 nM; IC50 [14]: 7940 nM; remaining at 1 h, 20 µM [8]: 62%; remaining at 1 h [9]: 46%; remaining at 1 h, 20 µM [10]: 94%; selectivity ratio [11]: 19; EC50 [12]: 3380 nM
O=C(c1ccc(CN2CCCCC2)cc1)n1ccc2ccc(C(F)(F)F)cc21 | 0 |  |  | 0 |  | 
O=C(c1ccc(CN2CCCCC2)cc1)N1CCc2cc(C(F)(F)F)ccc21 | 56.4 |  |  | 49.6 |  | 
N#Cc1ccc(NC(=O)c2ccc(CN3CCCCC3)cc2)cc1 | 0 |  |  | 12.4 |  | 
CNS(=O)(=O)c1ccc(NC(=O)c2ccc(CN3CCCCC3)cc2)cc1 | 0 |  |  | 3.3 |  | 
COC(=O)c1ccc(NC(=O)c2ccc(CN3CCN(C)CC3)cc2)cc1 | 29.4 |  |  | 30.3 |  | 
CS(=O)(=O)c1ccc(NC(=O)c2ccc(CN3CCCCC3)cc2)cc1 | 0 |  |  | 17.4 |  | 
COC(=O)c1ccc(NC(=O)c2ccc(C(=O)N3CCCCC3)cc2)cc1 | 12.9 |  |  | 0 |  | 
COC(=O)c1ccc2c(c1)CCCN2C(=O)c1ccc(CN2CCCCC2)cc1 | 25.1 |  |  | 0 |  | 
COC(=O)c1cccc(NC(=O)c2ccc(CN3CCCCC3)cc2)c1 | 0 |  |  | 0 |  | 
CC(c1ccc(C(=O)N2CCc3ccc(C(F)(F)F)cc32)cc1)N1CCCCC1 (configuration not stated) | 95.6 | 1730 | 1560 | 76.9 | 21 | 
N#CC(c1ccc(NC(=O)c2ccc(CN3CCCCC3)cc2)cc1)C1CCCC1 (configuration not stated) | 96.8 | 1630 | 730 | 94 | 99 | 
COC(=O)c1ccc(NC(=O)c2ccc(CN3CCCCC3)s2)cc1 | 33.8 |  |  | 27.2 |  | 
O=C(Nc1ccc(C(F)(F)F)cc1)c1ccc(CN2CCCCC2)s1 | 80.2 | 3650 | 5600 | 70 | 9 | 
O=C(Nc1ccc(Cl)c(C(F)(F)F)c1)c1ccc(CN2CCCCC2)cc1 | 99.6 | 1240 | 1520 | 98.2 | 7 | 
O=C(Nc1ccc(N2CCC(F)(F)CC2)cc1)c1ccc(CN2CCCCC2)cc1 | 99.7 | 1880 | 820 | 88.8 | 69 | 
O=C(NCCC1CCCCC1)c1ccc(CN2CCCCC2)cc1 | 90.9 | 7740 | 2320 | 27.3 | 25 | 
CS(=O)(=O)Nc1ccc(NC(=O)c2ccc(CN3CCCCC3)cc2)cc1 | 3.91 |  |  | 6.81 |  | 
O=C(c1ccc(CN2CCCCC2)cc1)N1CCc2ccc(F)cc21 | 20.1 |  |  | 13.5 |  | 
CN(C)CCOc1ccc(/C(=C(/CCCl)c2ccccc2)c2ccccc2)cc1 [TOREMIFENE] |  |  | 90 |  |  | EC50 [7]: 670 nM; EC50 [12]: 3250 nM
O=C(O)c1ccc(NC(=O)c2ccc(CN3CCCCC3)cc2)cc1 | 3.12 |  |  | 10.3 |  | 
